Measured values: ChEMBL document CHEMBL1152541, “Staurosporine tethered peptide ligands that target cAMP-dependent protein kinase (PKA): optimization and selectivity profiling” (Bioorg Med Chem, 2009)
Values belong to the compound of their own block, whether it stands above or below them. *1 amine or outer side, *2 acyl side, *3 side chain or, on linkers, in order; H or OH if unused. Where a SMILES comes first, the peptide text is derived from it. Bridges are numbered along the chain shown (N, C = ends). [ ]: non-standard residue; d: D form. The star is where a group is joined. Staurosporine = CO[C@@H]1[C@H](N(C)*)C[C@H]2O[C@]1(C)n1c3ccccc3c3c4c(c5c6ccccc6n2c5c31)C(=O)NC4; Suc = O=C(CCC(=O)[*:2])[*:1]; Dap = NC[C@H](N)C(=O)O; βAla = NCCC(=O)O

Assays:
[1] = molecular target: Cyclin-dependent kinase 7 (Homo sapiens) (UniProt P50613); assay: Binding affinity to human CDK7 at 500 nM by cell-based competition binding assay relative to control in presence of DTT
Summary of the method: (§1)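 Commercial (Ambit) competitive kinase-binding panel of 90 kinases measured the binding profile. Run under reducing conditions of 7.5 mM DTT. Binding is expressed relative to control.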

[2] = molecular target: Mitogen-activated protein kinase 11 (Homo sapiens) (UniProt Q15759); assay: Binding affinity to human p38beta at 500 nM by cell-based competition binding assay relative to control in presence of DTT
[3] = molecular target: Serine/threonine-protein kinase PLK1 (Homo sapiens) (UniProt P53350); assay: Binding affinity to human PLK1 at 500 nM by cell-based competition binding assay relative to control in presence of DTT
[4] = molecular target: Serine/threonine-protein kinase pim-2 (Homo sapiens) (UniProt Q9P1W9); assay: Binding affinity to human PIM2 at 500 nM by cell-based competition binding assay relative to control in presence of DTT
[5] = molecular target: Serine/threonine-protein kinase pim-1 (Homo sapiens) (UniProt P11309); assay: Binding affinity to human PIM1 at 500 nM by cell-based competition binding assay relative to control in presence of DTT
[6] = tested on: Tyrosine-protein kinase ABL1 (Homo sapiens), P00519 [T315I]; assay: Binding affinity to human ABL1 T315I mutant at 500 nM by cell-based competition binding assay relative to control in presence of DTT
Summary of the method: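 Kinase binding profiling ran on a commercial (Ambit) competitive binding screen against a panel of 90 kinases. The screen used reducing conditions with 7.5 mM DTT. To withstand the DTT, the bivalent ligand was tested as its amide isostere, with the disulfide replaced. A staurosporine derivative carrying a 3 β-alanine linker was run as the reference compound.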

[7] = molecular target: T1, NUAK family SNF1-like kinase 2 (Homo sapiens) (UniProt Q9H093); assay: Binding affinity to human SNARK at 200 nM by cell-based competition binding assay relative to control in presence of DTT
T1 sequence (whole entry): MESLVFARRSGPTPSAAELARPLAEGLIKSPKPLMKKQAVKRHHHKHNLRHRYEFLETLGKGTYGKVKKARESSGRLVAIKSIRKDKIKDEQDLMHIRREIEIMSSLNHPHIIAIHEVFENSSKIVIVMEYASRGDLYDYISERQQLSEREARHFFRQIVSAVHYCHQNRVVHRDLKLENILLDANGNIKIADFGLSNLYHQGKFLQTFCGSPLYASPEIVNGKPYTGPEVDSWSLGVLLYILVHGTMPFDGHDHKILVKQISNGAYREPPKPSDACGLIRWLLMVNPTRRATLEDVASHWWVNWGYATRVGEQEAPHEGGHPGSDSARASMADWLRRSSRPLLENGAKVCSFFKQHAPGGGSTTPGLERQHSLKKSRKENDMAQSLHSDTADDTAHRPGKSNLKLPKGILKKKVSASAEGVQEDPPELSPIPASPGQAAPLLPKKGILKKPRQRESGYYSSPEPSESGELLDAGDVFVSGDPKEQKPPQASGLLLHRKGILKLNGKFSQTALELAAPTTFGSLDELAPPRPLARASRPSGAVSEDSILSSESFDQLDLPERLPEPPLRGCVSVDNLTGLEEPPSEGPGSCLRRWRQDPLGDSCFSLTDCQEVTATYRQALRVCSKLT

[8] = molecular target: Casein kinase I isoform gamma-2 (Homo sapiens) (UniProt P78368); assay: Binding affinity to human CSNK1G2 at 200 nM by cell-based competition binding assay relative to control in presence of DTT; summary of the method: as §1
[9] = molecular target: Receptor tyrosine-protein kinase erbB-4 (Homo sapiens) (UniProt Q15303); assay: Binding affinity to human ERBB4 at 200 nM by cell-based competition binding assay relative to control in presence of DTT; summary of the method: as §1
[10] = molecular target: Serine/threonine-protein kinase 32C (Homo sapiens) (UniProt Q86UX6); assay: Binding affinity to human YANK3 at 200 nM by cell-based competition binding assay relative to control in presence of DTT
[11] = molecular target: Mitogen-activated protein kinase 8 (Homo sapiens) (UniProt P45983); assay: Binding affinity to human JNK1 at 200 nM by cell-based competition binding assay relative to control in presence of DTT
Summary of the method: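 Competition binding screen (Ambit) across a panel of 90 kinases, scoring test ligand displacement of each kinase's binding relative to control. The screen ran under reducing conditions with 7.5 mM DTT.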

[12] = molecular target: Mitogen-activated protein kinase 14 (Homo sapiens) (UniProt Q16539); assay: Binding affinity to human p38alpha at 200 nM by cell-based competition binding assay relative to control in presence of DTT
[13] = molecular target: T2, Tyrosine-protein kinase ZAP-70 (Homo sapiens) (UniProt P43403); assay: Binding affinity to human ZAP70 at 50 nM by cell-based competition binding assay relative to control in presence of DTT
T2 sequence (whole entry): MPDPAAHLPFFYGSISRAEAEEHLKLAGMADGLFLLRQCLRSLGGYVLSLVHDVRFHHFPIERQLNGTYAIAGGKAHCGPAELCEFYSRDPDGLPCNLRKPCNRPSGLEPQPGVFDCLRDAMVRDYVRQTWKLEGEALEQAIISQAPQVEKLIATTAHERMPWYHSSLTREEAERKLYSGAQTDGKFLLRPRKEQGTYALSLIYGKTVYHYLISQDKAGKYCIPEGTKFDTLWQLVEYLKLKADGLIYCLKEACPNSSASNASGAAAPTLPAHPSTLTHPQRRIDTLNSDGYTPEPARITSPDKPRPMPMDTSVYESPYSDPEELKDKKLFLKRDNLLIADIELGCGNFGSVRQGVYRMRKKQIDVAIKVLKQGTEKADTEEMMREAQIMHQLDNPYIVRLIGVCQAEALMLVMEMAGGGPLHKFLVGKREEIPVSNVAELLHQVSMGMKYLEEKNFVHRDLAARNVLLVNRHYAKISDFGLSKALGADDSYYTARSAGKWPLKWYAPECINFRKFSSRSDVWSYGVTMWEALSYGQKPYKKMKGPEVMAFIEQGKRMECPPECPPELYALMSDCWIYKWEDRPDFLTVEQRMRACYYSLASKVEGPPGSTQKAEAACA

[14] = molecular target: Focal adhesion kinase 1 (Homo sapiens) (UniProt Q05397); assay: Binding affinity to human PTK2 at 50 nM by cell-based competition binding assay relative to control in presence of DTT
[15] = molecular target: Aurora kinase B (Homo sapiens) (UniProt Q96GD4); assay: Binding affinity to human aurora kinase B at 50 nM by cell-based competition binding assay relative to control in presence of DTT

Activity [1]: 100%
Activity [2]: 100%
Activity [3]: 85%
Activity [4]: 100%
Activity [5]: 20%
Activity [6]: 35%
SMILES: CO[C@@H]1[C@H](N(C)C(=O)CCC(=O)NCCC(=O)NCCC(=O)NCCC(N)=O)C[C@H]2O[C@]1(C)n1c3ccccc3c3c4c(c5c6ccccc6n2c5c31)C(=O)NC4

Activity [7]: 0.45%
Activity [8]: 100%
Activity [9]: 100%
Activity [10]: 100%
Activity [11]: 83%
Activity [12]: 89%
SMILES: CO[C@@H]1[C@H](N(C)C(=O)CCC(=O)NCCC(=O)NCCC(=O)NCCC(=O)NCCC(=O)NCCC(=O)NCCC(=O)NCCC(=O)N[C@H]2CSSC[C@@H](C(=O)NCC(N)=O)NC(=O)CNC(=O)[C@H](Cc3ccccc3)NC(=O)[C@H](C(C)C)NC(=O)[C@H](CCCNC(=N)N)NC(=O)[C@H](Cc3ccccc3)NC(=O)[C@H](C(C)C)NC2=O)C[C@H]2O[C@]1(C)n1c3ccccc3c3c4c(c5c6ccccc6n2c5c31)C(=O)NC4 ({Staurosporine-Suc-βAla-βAla-βAla-βAla-βAla-βAla-βAla}-CVFRVFGCG-NH2; disulfide 1-8)

Activity [13]: 57%
Activity [14]: 100%
Activity [15]: 33%
SMILES: CO[C@@H]1[C@H](N(C)C(=O)CCC(=O)NCCC(=O)NCCC(=O)NCCC(=O)NCCC(=O)NCCC(=O)NCCC(=O)NCCC(=O)N[C@H]2CNC(=O)C[C@@H](C(N)=O)NC(=O)CNC(=O)[C@H](Cc3ccccc3)NC(=O)[C@H](C(C)C)NC(=O)[C@H](CCCNC(=N)N)NC(=O)[C@H](Cc3ccccc3)NC(=O)[C@H](C(C)C)NC2=O)C[C@H]2O[C@]1(C)n1c3ccccc3c3c4c(c5c6ccccc6n2c5c31)C(=O)NC4 ({Staurosporine-Suc-βAla-βAla-βAla-βAla-βAla-βAla-βAla}-[Dap]VFRVFGD-NH2; lactam 1-8)
